Experimental data as given in ChEMBL document CHEMBL4665824, “Characterization and Discovery of a Selective Small-Molecule Modulator of Mitochondrial Complex I Targeting a Unique Binding Site” (J Med Chem, 2020).
Active and inactive are the calls of the source. The calls are words filed in the database; no cut-off is given here.

Experiments:
Cerebral cortex [1] = test: Effect on ADP/O ratio in C57BL/6 mouse cerebral cortex mitochondria at 2 uM (reference value: 2.9)
Cortical neuron [2] = test: Inhibition of mitochondrial complex 1 in mouse cortical neurons assessed as inhibition of rotenone-induced ROS production by measuring ROS production rate at 1 uM incubated for 12 hrs by mitoSOX fluorescence based flow cytometry (Rvb =3.3 RFU/min)
SH-SY5Y [3] = test: Inhibition of mitochondrial complex 1 in human SH-SY5Y cells assessed as inhibition of MPP+-induced mitochondrial depolarization in presence of 10 uM trolox incubated for 24 hrs by fluorescence based assay; format: cell-based
Outline: (§1)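 SH-SY5Y cells (4×10^5/well) treated with compound, NAC (10 μM) or trolox (10 μM) plus MPP+ (30 μM) for 24 h. TMRM added at 100 nM final for 30 min. Cells trypsinized, resuspended in PBS and read by flow cytometry.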

MC65 [4] = test: Inhibition of mitochondrial complex 1 in human MC65 cells assessed as inhibition of rotenone-induced ROS production by measuring ROS production rate at 1 uM incubated for 12 hrs by mitoSOX fluorescence based flow cytometry (reference value: 8.3 RFU/min)
Mus musculus [5] = organism: Mus musculus; test: Inhibition of mitochondrial complex 2 in C57BL/6 mouse cerebral cortex mitochondria assessed as modulation of maximal rate of ADP-stimulated respiration of succinate at 2 uM
Mus musculus [6] = organism: Mus musculus; test: Inhibition of mitochondrial complex 1 in permeabilized mouse brain mitochondria assessed as reduction in ROS production at 2 to 6 uM incubated for 1 hr in presence of NADH by Amplex Red and horseradish peroxidase based assay; settings: dose microM 2-6, time 1.0 hrs
Outline: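 Permeabilized mouse brain mitochondria (0.1 mg protein/ml) were pretreated with compound for 1 h at 30 °C. H2O2 release was triggered with NADH (10 μM) and detected by Amplex Red (50 μM) oxidation with HRP (0.1 U/ml) at Ex/Em 530/590 nm. Output was calibrated against an H2O2 standard curve (linear to 2 μM). N=6, mean ± SEM, Student t-test.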

SH-SY5Y [7] = test: Inhibition of mitochondrial complex 1 in human SH-SY5Y cells assessed as inhibition of MPP+-induced mitochondrial depolarization incubated for 24 hrs by fluorescence based assay; format: cell-based
Outline: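 SH-SY5Y cells (4×10^5 per well) were co-treated with compound and MPP+ (30 μM) for 24 h at 37 °C. TMRM was then added to 100 nM final for 30 min. Cells were trypsinized, pelleted, resuspended in PBS, and membrane potential fluorescence was read by flow cytometry.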

Mus musculus [8] = test: Effect on ADP/O ratio in 5 months old transgenic AD mouse model at 50 mg/kg, po dosed 5 times/week for 2 weeks; format: functional, organism-based
Mus musculus [9] = test: Effect on respiratory control ratio in 5 months old transgenic AD mouse model in presence of succinate at 50 mg/kg, po dosed 5 times/week for 2 weeks (2.5 +/- 0. 2); format: functional
MC65 [10] = test: Effect on mitochondrial membrane potential in human MC65 cells at 0.3 to 1 uM incubated for 48 hrs by flow cytometry; format: functional, cell-based; settings: dose microM 0.3-1, time 48.0 hrs
[11] = Inhibition of mitochondrial complex 1 in 5 months old transgenic AD mouse model assessed as suppression of maximal rate of ADP-stimulated respiration of pyruvate at 50 mg/kg, po dosed 5 times/week for 2 weeks; format: functional; settings: 336 h
[12] = Effect on ADP/O ratio in 5 months old transgenic AD mouse model in presence of succinate at 50 mg/kg, po dosed 5 times/week for 2 weeks (1.4 +/- 0.1); format: functional
Mus musculus [13] = organism: Mus musculus; test: Inhibition of mitochondrial complex 1 in C57BL/6 mouse cerebral cortex mitochondria assessed as modulation of maximal rate of ADP-stimulated respiration of pyruvate at 2 uM
Outline: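 Mitochondria isolated from C57BL/6 mouse cerebral cortex (N=6) with vehicle or 2 μM compound. Oxygen consumption measured by Clark-type electrode at 30 °C with pyruvate/malate (20/5 mM) or succinate (20 mM). ADP-stimulated (state 3) and state 4 rates recorded; RCR taken as state 3/state 4, with ADP/O also derived.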

[14] = Effect on ADP/O ratio in 5 months old transgenic AD mouse model in presence of pyruvate and malate at 50 mg/kg, po dosed 5 times/week for 2 weeks (2.6 +/- 0.2); format: functional
MC65 [15] = test: Inhibition of mitochondrial complex 1 in human MC65 cells assessed as inhibition of antimycin A-induced ROS production at 1 to 3 uM incubated for 12 hrs by mitoSOX fluorescence based flow cytometry; format: cell-based; settings: dose microM 1-3, time 12.0 hrs
Mus musculus [16] = test: Inhibition of mitochondrial complex 1 in 10 months old transgenic AD mouse model assessed as suppression of state 3 respiration of pyruvate at 50 mg/kg, po QD for 8 weeks; format: functional, organism-based
Cerebral cortex [17] = test: Effect on respiratory control ratio in C57BL/6 mouse cerebral cortex mitochondria at 2 uM (reference value: 5.3)
MC65 [18] = test: Inhibition of mitochondrial complex 1 in human MC65 cells assessed as inhibition of ROS production incubated for 48 hrs by mitoSOX fluorescence based flow cytometry; format: cell-based
Outline: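 MC65 cells in Opti-MEM (1.6×10^6/well) incubated with compound at 37 °C for 48 h, with or without tetracycline. Collected into HBSS and stained with mitoSOX (2.5 μM) 20 min at 37 °C. Washed twice, then mean fluorescence intensity read by flow cytometry.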

Cortical neuron [19] = test: Inhibition of mitochondrial complex 1 in mouse cortical neurons assessed as inhibition of MPP+-induced mitochondrial depolarization incubated for 24 hrs by fluorescence based assay
Outline: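 Primary cortical neurons from E15.5 C57BL/6J embryos (DIV 14; 5×10^4 cells/well) were given compound plus MPP+ for 24 h. They were then loaded with TMRM (1 μM final, 30 min) and washed twice with PBS. Dye was released with 50% DMSO/0.5% Triton in water and read at Ex/Em 548/574 nm.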

SH-SY5Y [20] = test: Inhibition of mitochondrial complex 1 in human SH-SY5Y cells assessed as inhibition of MPP+-induced mitochondrial depolarization in presence of 10 uM NAC incubated for 24 hrs by fluorescence based assay; format: cell-based
Outline: as §1

Mus musculus [21] = test: Inhibition of mitochondrial complex 1 in 5 months old transgenic AD mouse model assessed as suppression of state 3 respiration of pyruvate at 50 mg/kg, po dosed 5 times/week for 2 weeks; format: functional, organism-based
Mus musculus [22] = test: Effect on respiratory control ratio in 5 months old transgenic AD mouse model in presence of pyruvate and malate at 50 mg/kg, po dosed 5 times/week for 2 weeks (4.1 +/- 0.7); format: functional
MC65 [23] = test: Effect on ATP content in human MC65 cells at 0.1 to 1 uM incubated for 48 hrs; format: functional, cell-based; settings: dose microM 0.1-1, time 48.0 hrs
[24] = Inhibition of mitochondrial complex 1 in 10 months old transgenic AD mouse model assessed as suppression of maximal rate of ADP-stimulated respiration of pyruvate at 50 mg/kg, po QD for 8 weeks; format: functional; settings: 1344 h
Mus musculus [25] = test: Effect on respiratory control ratio in 5 months old transgenic AD mouse model at 50 mg/kg, po dosed 5 times/week for 2 weeks; format: functional, organism-based
Mus musculus [26] = organism: Mus musculus; test: Inhibition of mitochondrial complex 1 in C57BL/6 mouse cerebral cortex mitochondria assessed as reduction in ETC enzymatic activity at 2 uM relative to control
Outline: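 Detergent-solubilized mouse brain mitochondria (N=6) treated with 2 μM compound, then electron transport chain enzyme activities determined.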

## COc1ccc2[nH]cc(CCNC(=O)CC(=O)CCc3ccc(O)cc3)c2c1
Cerebral cortex [1]
  Ratio: 3.1
Cortical neuron [2]
  Activity: 2 RFU/min
SH-SY5Y [3]
  inhibition: Active
MC65 [4]
  Activity: 5.8 RFU/min
Mus musculus [5]
  inhibition: inactive
Mus musculus [6]
  inhibition: Active
SH-SY5Y [7]
  inhibition: Dose-dependent effect
Mus musculus [8]
  Activity: inactive
Mus musculus [9]
  Ratio: 2.7
MC65 [10]
  Activity: inactive
[11]
  inhibition in vivo at 50 mg/kg: 9%
[12]
  Ratio: 1.3
Mus musculus [13]
  inhibition: Active
[14]
  Ratio: 2.6
MC65 [15]
  inhibition: inactive
Mus musculus [16]
  inhibition: Active
Cerebral cortex [17]
  Ratio: 4.7
MC65 [18]
  inhibition: Dose-dependent effect
Cortical neuron [19]
  inhibition: Dose-dependent effect
SH-SY5Y [20]
  inhibition: Active
Mus musculus [21]
  inhibition: Active
Mus musculus [22]
  Ratio: 4.2
MC65 [23]
  Activity: inactive
[24]
  inhibition in vivo at 50 mg/kg: 25%
Mus musculus [25]
  Activity: inactive
Mus musculus [26]
  inhibition: 20%
